Assays:
[1] = Oral bioavailability in CD-1 mouse at 50 mg/kg and measured up to 24 hrs by LC/MS-MS analysis; format: ADME, organism-based; conditions: in vivo
Method in brief: (§1)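 Male CD1 mice, about 6–8 weeks old and 20–30 g, were dosed PO at 40 or 50 mg/kg in 0.1 M NaOH in PBS, pH 7–8.5, prepared the same day. Three mice per cohort. Dorsal metatarsal vein blood was collected into heparin at 15, 30 min and 1, 2, 4, 8, 12, 24 h. Plasma was spun at 4 °C, frozen at –75 °C and quantified by LC–MS/MS.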

[2] = AUClast in CD-1 mouse at 50 mg/kg, po and measured up to 24 hrs by LC/MS-MS analysis; format: ADME, organism-based; parameters: route oral, dose 50 mg/kg, time <=24; conditions: in vivo; method in brief: as §1
[3] = Cmax in CD-1 mouse at 10 mg/kg, iv and measured up to 24 hrs by LC/MS-MS analysis; format: ADME, organism-based; parameters: route intravenous, dose 10 mg/kg, time <=24; conditions: in vivo
Method in brief: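 Male CD1 mice, about 6–8 weeks old and 20–30 g, received 10 mg/kg IV in 0.1 M NaOH in PBS adjusted to pH 7–8.5, made fresh on the day of dosing. Three mice per cohort. Blood was taken from the dorsal metatarsal vein at 5, 15, 30 min and 1, 2, 4, 8, 12, 24 h into heparin tubes. Plasma was spun at 4 °C, stored at –75 °C and analysed by LC–MS/MS. For IV dosing Cmax = C0.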

[4] = Cmax in CD-1 mouse at 50 mg/kg, po and measured up to 24 hrs by LC/MS-MS analysis; format: ADME, organism-based; parameters: route oral, dose 50 mg/kg, time <=24; conditions: in vivo; method in brief: as §1
[5] = biological target: Voltage-gated inwardly rectifying potassium channel KCNH2 (Homo sapiens, UniProt Q12809); experiment: Inhibition of human ERG by patch clamp method; conditions: dose >10 µM
Voltage-gated inwardly rectifying potassium channel KCNH2, sequence (Q12809 whole entry): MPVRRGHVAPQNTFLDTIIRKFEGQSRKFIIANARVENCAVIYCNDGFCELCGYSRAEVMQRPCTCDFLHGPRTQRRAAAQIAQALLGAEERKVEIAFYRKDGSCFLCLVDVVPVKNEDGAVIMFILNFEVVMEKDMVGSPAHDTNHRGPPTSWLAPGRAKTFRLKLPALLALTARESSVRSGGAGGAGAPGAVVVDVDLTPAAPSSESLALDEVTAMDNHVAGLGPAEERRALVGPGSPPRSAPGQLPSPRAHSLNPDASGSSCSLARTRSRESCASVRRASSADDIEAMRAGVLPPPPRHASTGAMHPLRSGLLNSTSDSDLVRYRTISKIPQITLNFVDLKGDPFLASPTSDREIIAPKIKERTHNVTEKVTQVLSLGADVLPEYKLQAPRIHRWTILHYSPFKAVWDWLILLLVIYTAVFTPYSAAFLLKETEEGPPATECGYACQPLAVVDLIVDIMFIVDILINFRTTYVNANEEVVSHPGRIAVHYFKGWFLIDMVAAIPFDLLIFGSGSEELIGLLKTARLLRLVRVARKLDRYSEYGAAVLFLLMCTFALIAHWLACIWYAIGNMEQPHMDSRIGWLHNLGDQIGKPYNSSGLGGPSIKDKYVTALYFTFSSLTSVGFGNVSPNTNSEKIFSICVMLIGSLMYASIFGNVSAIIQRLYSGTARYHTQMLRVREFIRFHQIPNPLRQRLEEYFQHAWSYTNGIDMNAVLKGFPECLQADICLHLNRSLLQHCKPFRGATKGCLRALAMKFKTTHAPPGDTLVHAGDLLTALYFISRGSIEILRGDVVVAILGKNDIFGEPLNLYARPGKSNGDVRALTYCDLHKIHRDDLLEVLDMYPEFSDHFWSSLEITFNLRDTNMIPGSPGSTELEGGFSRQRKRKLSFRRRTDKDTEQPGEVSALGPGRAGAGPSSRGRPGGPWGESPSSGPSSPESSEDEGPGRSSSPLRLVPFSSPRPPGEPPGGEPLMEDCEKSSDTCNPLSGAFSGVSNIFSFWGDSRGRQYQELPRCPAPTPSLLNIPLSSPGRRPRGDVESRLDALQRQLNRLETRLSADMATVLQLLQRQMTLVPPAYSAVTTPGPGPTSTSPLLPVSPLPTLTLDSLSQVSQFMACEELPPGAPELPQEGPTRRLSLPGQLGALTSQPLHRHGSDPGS

[6] = tested on: A673; experiment: Cytotoxicity against human A673 cells assessed as reduction in cell viability after 48 hrs by CellTiter-Glo assay; format: functional, cell-based; conditions: A673, 48 h
[7] = biological target: L-lactate dehydrogenase A chain (Homo sapiens, UniProt P00338); experiment: Inhibition of LDHA in human MIA PaCa-2 cells assessed as decrease in lactate production incubated for 2 hrs by lactate oxidase-coupled fluorescence based assay; format: cell-based
[8] = Half life in human liver microsomes at 1 uM in presence of NADPH by LC-MS/MS; format: ADME, Microsome
Method in brief: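 Time-course stability in human or mouse liver microsomes, or mouse hepatocytes, in the presence of NADPH and UDPGA. Parent compound was monitored at five time points to derive T1/2.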

[9] = biological target: T1, Cytochrome P450 2C8 (Homo sapiens, UniProt P10632); experiment: Inhibition of CYP2C8 (unknown origin) assessed as inhibitory concentration; format: ADME
T1 sequence (P10632 whole entry): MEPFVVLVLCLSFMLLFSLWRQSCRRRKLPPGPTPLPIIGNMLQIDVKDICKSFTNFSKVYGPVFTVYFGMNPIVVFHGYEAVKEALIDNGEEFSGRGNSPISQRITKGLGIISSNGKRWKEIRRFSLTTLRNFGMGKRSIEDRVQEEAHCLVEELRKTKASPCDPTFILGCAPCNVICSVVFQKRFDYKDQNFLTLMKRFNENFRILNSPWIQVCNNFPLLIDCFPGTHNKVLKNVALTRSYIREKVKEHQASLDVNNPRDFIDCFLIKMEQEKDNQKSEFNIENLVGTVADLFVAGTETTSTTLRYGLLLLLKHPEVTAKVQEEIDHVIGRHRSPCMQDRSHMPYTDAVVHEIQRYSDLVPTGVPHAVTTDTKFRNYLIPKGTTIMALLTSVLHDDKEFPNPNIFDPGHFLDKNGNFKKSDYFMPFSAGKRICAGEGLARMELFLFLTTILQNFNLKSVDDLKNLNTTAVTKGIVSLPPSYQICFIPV

[10] = biological target: T2, Cytochrome P450 2B6 (Homo sapiens, UniProt P20813); experiment: Inhibition of CYP2B6 (unknown origin) assessed as inhibitory concentration; format: ADME
T2 sequence (P20813 whole entry): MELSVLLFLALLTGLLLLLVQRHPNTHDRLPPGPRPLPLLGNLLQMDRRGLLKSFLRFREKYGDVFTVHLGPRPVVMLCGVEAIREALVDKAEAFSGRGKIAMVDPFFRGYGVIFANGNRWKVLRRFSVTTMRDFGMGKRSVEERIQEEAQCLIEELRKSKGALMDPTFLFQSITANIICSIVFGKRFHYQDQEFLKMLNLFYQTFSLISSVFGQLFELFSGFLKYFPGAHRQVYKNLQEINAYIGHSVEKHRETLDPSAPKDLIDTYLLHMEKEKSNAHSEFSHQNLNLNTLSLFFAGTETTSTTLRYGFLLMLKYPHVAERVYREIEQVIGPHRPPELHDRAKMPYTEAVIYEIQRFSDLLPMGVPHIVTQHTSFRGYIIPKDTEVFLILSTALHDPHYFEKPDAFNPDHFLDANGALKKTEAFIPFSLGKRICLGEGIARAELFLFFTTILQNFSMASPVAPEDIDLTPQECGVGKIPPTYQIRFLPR

[11] = Oral bioavailability in CD-1 mouse at 40 mg/kg and measured up to 24 hrs by LC/MS-MS analysis; format: ADME, organism-based; conditions: in vivo
Method in brief: (§2)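 Male CD1 mice, 6–8 weeks, about 20–30 g, three per cohort. Dosed PO at 40 or 50 mg/kg, or IV at 10 mg/kg for reference, in PBS with […] (pH 7–8). Dorsal metatarsal blood was taken into heparin at 15 min to 24 h (PO) or 5 min to 24 h (IV). Plasma was frozen and quantified by LC–MS/MS.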

[12] = AUC last in CD-1 mouse at 40 mg/kg, po and measured up to 24 hrs by LC/MS-MS analysis; format: ADME, organism-based; parameters: route oral, dose 40 mg/kg, time <=24; conditions: in vivo; method in brief: as §2
[13] = Cmax in CD-1 mouse at 40 mg/kg, po and measured up to 24 hrs by LC/MS-MS analysis; format: ADME, organism-based; parameters: route oral, dose 40 mg/kg, time <=24; conditions: in vivo; method in brief: as §2
[14] = Terminal half life in CD-1 mouse at 40 mg/kg, po and measured up to 24 hrs by LC/MS-MS analysis; format: ADME, organism-based; conditions: in vivo; method in brief: as §2
[15] = biological target: T3, CYP2C8 (Homo sapiens, UniProt P10632); experiment: Inhibition of CYP2C8 (unknown origin) at 10 uM relative to control; format: ADME
T3 sequence (P10632 whole entry): T1 sequence (P10632 whole entry)

[16] = biological target: T4, CYP2B6 (Homo sapiens, UniProt P20813); experiment: Inhibition of CYP2B6 (unknown origin) at 10 uM relative to control; format: ADME
T4 sequence (P20813 whole entry): T2 sequence (P20813 whole entry)

[17] = biological target: CYP2C9 (Homo sapiens, UniProt P11712); experiment: Inhibition of CYP2C9 (unknown origin) at 10 uM relative to control; format: ADME
CYP2C9, sequence (P11712 whole entry): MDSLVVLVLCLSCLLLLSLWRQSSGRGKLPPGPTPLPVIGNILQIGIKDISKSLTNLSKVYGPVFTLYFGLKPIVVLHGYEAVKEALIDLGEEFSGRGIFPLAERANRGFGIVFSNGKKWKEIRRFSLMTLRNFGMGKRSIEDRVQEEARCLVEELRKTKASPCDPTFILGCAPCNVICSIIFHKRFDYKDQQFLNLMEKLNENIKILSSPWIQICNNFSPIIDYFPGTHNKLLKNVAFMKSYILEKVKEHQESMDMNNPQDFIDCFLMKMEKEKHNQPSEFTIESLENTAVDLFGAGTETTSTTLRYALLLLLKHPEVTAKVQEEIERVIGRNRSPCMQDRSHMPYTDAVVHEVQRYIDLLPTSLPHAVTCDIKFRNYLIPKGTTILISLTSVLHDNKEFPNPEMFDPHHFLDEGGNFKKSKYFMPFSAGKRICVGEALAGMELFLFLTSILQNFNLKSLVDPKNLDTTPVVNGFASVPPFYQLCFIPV

Row | SMILES | F [1] | AUClast [2] | Cmax [3] | Cmax [4] | INH [5] | IC50 [6] | IC50 [7] | half-life at 1 µM [8] | INH [9] | INH [10] | F [11] | AUClast [12] | Cmax [13] | beta t1/2 [14] | inhibition at 10 µM [15] | inhibition at 10 µM [16] | inhibition at 10 µM [17]
1 | Cc1ccc(C#Cc2cccc(-c3nn(-c4nc(C(=O)O)cs4)c(CC4CC4)c3Cc3ccc(S(N)(=O)=O)c(F)c3)c2)s1 | 64% | 53540 ng·h/mL | 33800 ng/mL | 8830 ng/mL | > 10 µM | 105 nM | 367 nM | > 2 h | 7.5 µM | 14 µM | – | – | – | – | – | – | –
2 | Cc1ccc(C#Cc2cc(-c3nn(-c4nc(C(=O)O)cs4)c(CC4CC4)c3Cc3ccc(S(N)(=O)=O)c(F)c3)ccc2F)s1 | – | – | 41800 ng/mL | – | > 10 µM | 119 nM | 403 nM | > 2 h | – | – | 73.8% | 31390 ng·h/mL | 5260 ng/mL | 2.78 h | 80% | 46% | 45%
